Columns and labels:
Type in all cases: functional, cell-based
Bel-7402 = assay: Cytotoxicity against human Bel7402 cells after 24 hrs by MTT assay; conditions: Bel-7402, 24 h
Outline: (§1)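 Cell lines from ATCC, seeded at 3000 cells per well and left 24 h before exposure to a range of compound concentrations. After 24 h of exposure, MTT was added and the plates were incubated another 24 h. Viability was read as absorbance at 570 nm, and IC50 values were calculated from these readings. Paclitaxel served as the positive control.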

A549 = assay: Cytotoxicity against human A549 cells after 24 hrs by MTT assay; conditions: A549, 24 h; outline: as §1
[1] = Cytotoxicity against human PC3M cells after 24 hrs by MTT assay; conditions: PC-3M; outline: as §1
HCT-8 = assay: Cytotoxicity against human HCT8 cells after 24 hrs by MTT assay; conditions: HCT-8, 24 h; outline: as §1

| Compound | IC50 (Bel-7402) [µM] | IC50 (A549) [µM] | IC50 [1] [µM] | IC50 (HCT-8) [µM] |
| --- | --- | --- | --- | --- |
| C=C1[C@H]2O[C@@H](O)[C@@H]3[C@](CCl)(O2)[C@@H](OC(C)=O)C[C@]13O | > 10 | > 10 | > 10 | > 10 |
| C=C1[C@H]2O[C@H](OC)[C@@H]3[C@](CCl)(O2)[C@@H](OC(C)=O)C[C@]13O | > 10 | > 10 | > 10 | > 10 |
| C=C1[C@H]2O[C@@H](OCC)[C@@H]3[C@](CCl)(O2)[C@@H](OC(C)=O)C[C@]13O | > 10 | > 10 | > 10 | > 10 |
| C=C1[C@H]2O[C@@H](OC)[C@@H]3[C@](CCl)(O2)[C@@H](OC(C)=O)C[C@]13O | > 10 | > 10 | > 10 | > 10 |
| C=C1[C@H]2O[C@H](OCC)[C@@H]3[C@](CCl)(O2)[C@@H](OC(C)=O)C[C@]13O | > 10 | > 10 | > 10 | > 10 |
| CC(=O)O[C@H]1C[C@]2(O)C(COC(=O)[C@H](OC(=O)CC(C)C)C(C)C)=CO[C@@H](OC(=O)CC(C)C)[C@@H]2[C@@]1(O)CCl [VOLVALTRATE B] | 6.1 | 8.5 | 2 | 3.2 |

From ChEMBL document CHEMBL1268860, “Revision of the Structures of 1,5-Dihydroxy-3,8-epoxyvalechlorine, Volvaltrate B, and Valeriotetrate C from Valeriana jatamansi and V. officinalis” (J Nat Prod, 2010)
